This note sets out measurements from ChEMBL document CHEMBL1132236, “Synthesis and pharmacology of the baclofen homologues 5-amino-4-(4-chlorophenyl)pentanoic acid and the R- and S-enantiomers of 5-amino-3-(4-chlorophenyl)pentanoic acid” (J Med Chem, 1999).

The species entered for experiment [1] is Cavia porcellus. The experiment in a line: The compound was tested for inhibition of electrically evoked muscle contractions in isolated longitudinal guinea pig ileum muscle. The format is functional. A digest of the protocol:
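Guinea pig ileum longitudinal muscle strips with myenteric plexus (Paton–Zar) held in Krebs-bicarbonate gassed 5% CO2/95% O2 at 37 °C. After 60 min equilibration, stimulated at 0.1 Hz, 5 ms, 100 V. Isometric contractions recorded, inhibition taken relative to maximal inhibition. EC50 fitted with Hill equation. 20–30 min recovery between curves. At least four preparations from two animals.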

The target of experiment [2] is GABA-A receptor; anion channel. Briefly: Inhibition of [3H]muscimol binding to Gamma-aminobutyric acid A (GABA-A) receptor of rat brain membranes. The format is cell membranes, Membrane. A digest of the protocol: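 Male Sprague-Dawley rat brain synaptic membranes, washed repeatedly, resuspended at 1 mg/mL in 50 mM Tris-HCl pH 7.4. Incubated with 10 nM [3H]muscimol for 1 h at 20 °C, competitor 10^-10 to 10^-3 M. Nonspecific binding defined with 1 mM GABA. GF/B filtration, liquid scintillation counting.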

The species entered for experiment [3] is Cavia porcellus. The experiment in a line: Sensitivity towards CGP-35348 in isolated longitudinal guinea pig ileum muscle; Sensitive. The format is functional.
Another experiment concerns the target GABA B receptor (Rattus norvegicus, UniProt O88871+Q9Z0U4). The experiment in a line: Displacement of [3H]GABA from Gamma-aminobutyric acid type B receptor. The format is protein-complex assay. A digest of the protocol: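 Rat brain synaptic membranes (male Sprague-Dawley), washed repeatedly in 5 mM Tris-HCl pH 7.1. 0.5 mg protein incubated with 50 nM [3H]GABA plus 20 µM isoguvacine in 50 mM Tris-HCl pH 7.4 with 2.5 mM CaCl2, 45 min at 24 °C. GF/B filtration, scintillation counting.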
(In general: In a radioligand displacement assay an active substance lowers the binding of a labelled ligand.)

The species entered for experiment [4] is Cavia porcellus. Briefly: Sensitivity towards CGP-35348 in isolated longitudinal guinea pig ileum muscle; sensitive. The format is functional.

The term EC50 denotes the concentration at which the effect is half-maximal. Low readings indicate an effect from little substance, high ones a need for much substance. Usually IC50 stands for the point on the concentration scale where inhibition reaches its midpoint. Read a low IC50 as inhibition by little substance.

Calls of active or inactive are those of the source. The calls are words filed in the database; no cut-off is given here. Bounds are passed on as bounds.

Sequence of GABA B receptor (Q9Z0U4 whole entry): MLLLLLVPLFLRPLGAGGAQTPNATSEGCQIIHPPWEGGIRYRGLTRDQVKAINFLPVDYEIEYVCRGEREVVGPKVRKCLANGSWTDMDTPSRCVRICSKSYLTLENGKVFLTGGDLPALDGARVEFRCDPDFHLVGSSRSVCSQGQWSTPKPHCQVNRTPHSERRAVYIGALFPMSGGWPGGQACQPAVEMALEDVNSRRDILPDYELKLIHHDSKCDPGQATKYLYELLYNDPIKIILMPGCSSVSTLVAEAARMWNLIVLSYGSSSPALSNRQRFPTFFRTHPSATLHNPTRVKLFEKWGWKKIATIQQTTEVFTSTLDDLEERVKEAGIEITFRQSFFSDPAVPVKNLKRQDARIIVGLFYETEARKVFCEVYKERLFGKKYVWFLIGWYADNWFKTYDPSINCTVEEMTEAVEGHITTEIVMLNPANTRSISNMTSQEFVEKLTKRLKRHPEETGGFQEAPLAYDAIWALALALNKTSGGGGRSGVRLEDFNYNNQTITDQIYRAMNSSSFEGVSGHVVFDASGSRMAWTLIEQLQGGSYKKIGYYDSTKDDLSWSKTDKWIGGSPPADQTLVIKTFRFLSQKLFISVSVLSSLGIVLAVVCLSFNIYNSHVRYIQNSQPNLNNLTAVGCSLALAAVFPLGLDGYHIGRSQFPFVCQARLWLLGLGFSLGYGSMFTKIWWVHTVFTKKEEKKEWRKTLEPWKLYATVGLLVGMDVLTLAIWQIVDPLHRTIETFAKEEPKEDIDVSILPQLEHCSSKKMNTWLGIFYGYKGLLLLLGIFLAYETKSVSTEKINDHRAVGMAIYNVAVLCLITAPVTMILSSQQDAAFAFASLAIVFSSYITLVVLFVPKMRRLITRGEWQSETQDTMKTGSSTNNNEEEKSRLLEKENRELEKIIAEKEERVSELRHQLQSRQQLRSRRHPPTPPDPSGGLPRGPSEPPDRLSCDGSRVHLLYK
Sequence of GABA B receptor (O88871 whole entry): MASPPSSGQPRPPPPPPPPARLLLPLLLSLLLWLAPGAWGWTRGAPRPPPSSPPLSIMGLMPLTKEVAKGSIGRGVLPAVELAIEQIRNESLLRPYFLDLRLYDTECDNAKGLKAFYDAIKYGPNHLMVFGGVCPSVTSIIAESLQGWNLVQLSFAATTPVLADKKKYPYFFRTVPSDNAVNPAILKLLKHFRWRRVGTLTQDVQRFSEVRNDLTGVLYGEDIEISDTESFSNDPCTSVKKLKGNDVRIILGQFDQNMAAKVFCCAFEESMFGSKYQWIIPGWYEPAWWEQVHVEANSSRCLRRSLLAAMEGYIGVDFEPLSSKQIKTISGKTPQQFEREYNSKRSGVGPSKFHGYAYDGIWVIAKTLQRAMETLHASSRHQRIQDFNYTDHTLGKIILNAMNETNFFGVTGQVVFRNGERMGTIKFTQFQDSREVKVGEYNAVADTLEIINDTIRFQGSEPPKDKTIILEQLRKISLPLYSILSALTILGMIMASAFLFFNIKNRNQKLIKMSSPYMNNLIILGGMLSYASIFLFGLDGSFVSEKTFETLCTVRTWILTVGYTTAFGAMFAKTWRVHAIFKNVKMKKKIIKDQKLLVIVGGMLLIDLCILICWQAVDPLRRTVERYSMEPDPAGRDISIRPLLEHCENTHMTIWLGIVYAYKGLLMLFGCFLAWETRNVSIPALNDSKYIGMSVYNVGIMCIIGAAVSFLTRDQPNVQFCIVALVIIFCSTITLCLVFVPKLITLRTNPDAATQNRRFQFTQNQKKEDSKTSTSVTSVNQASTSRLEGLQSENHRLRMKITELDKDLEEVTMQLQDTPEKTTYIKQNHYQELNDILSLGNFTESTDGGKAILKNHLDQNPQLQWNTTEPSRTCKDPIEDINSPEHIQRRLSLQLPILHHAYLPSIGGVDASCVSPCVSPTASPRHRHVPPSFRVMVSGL

Turning to `NC[C@H](CC(=O)O)c1ccc(Cl)cc1` [ARBACLOFEN], the half-maximal effective concentration (EC50) in the experiment listed under Cavia porcellus [1] was 11 µM. The IC50 in experiment [2] is > 100 µM. For the same compound, in the experiment listed under Cavia porcellus [3], the Sensitivity entry was “Active”.

Take `NCC(CCC(=O)O)c1ccc(Cl)cc1` (stereo unspecified): in the experiment listed under Cavia porcellus [1], the EC50 was > 3000 µM. In addition, the IC50 is > 100 µM in experiment [2] and > 0.14 µM at GABA B receptor.

`NCC[C@@H](CC(=O)O)c1ccc(Cl)cc1` returned an EC50 in the experiment listed under Cavia porcellus [1] of 310 µM. Further, the IC50 is > 100 µM in experiment [2] and > 0.14 µM on GABA B receptor. In the experiment listed under Cavia porcellus [4], the Sensitivity result is “inactive”.

The compound `NCC[C@H](CC(=O)O)c1ccc(Cl)cc1` displayed an EC50 in the experiment filed under Cavia porcellus [1] of 11 µM. For the same compound, the IC50 in experiment [2] is > 100 µM; at GABA B receptor, 7.4 µM. Moreover, the Sensitivity result in the experiment listed under Cavia porcellus [3] is “inactive”.

In the case of `NC[C@@H](CC(=O)O)c1ccc(Cl)cc1`, the EC50 in the experiment filed under Cavia porcellus [1] is 3300 µM. In addition, the IC50 in experiment [2] is > 100 µM.
